In ChEMBL document CHEMBL6177937, “Design, synthesis, and biological evaluation of novel thiazole derivatives as PI3K/mTOR dual inhibitors” (RSC Med Chem, 2024):

Legend:
A498 = experiment: Growth inhibition of human A498 cells measured after 48 hrs by SRB assay; format: functional
Summary of the method: (§1)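 NCI 60-line format with five concentrations (10-fold or ½-log serial dilutions) from DMSO stocks in medium with 50 μg/mL gentamicin. Cells preincubated 24 h, then exposed 48 h at 37°C, 5% CO2. Time-zero plates TCA-fixed. SRB absorbance read at 515 nm. GI50 taken from [(Ti−Tz)/(C−Tz)]×100 = 50. Out-of-range values are expressed as > or < the highest or lowest concentration tested.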

SK-MEL-5 = experiment: Growth inhibition of human SK-MEL-5 cells measured after 48 hrs by SRB assay; format: functional
Summary of the method: (§2)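 NCI 60-line SRB screen: cells seeded […], grown 24 h at 37°C, 5% CO2, then exposed 48 h to five concentrations (10-fold or ½-log dilutions from DMSO stock). Adherent cells fixed with cold TCA (final 10%), suspension cells with 80% TCA (final 16%); SRB stained, read at 515 nm. GI50 from time-zero, control and treated absorbances.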

M14 = experiment: Growth inhibition of human M14 cells measured after 48 hrs by SRB assay; format: functional; summary of the method: as §1
SK-OV-3 = experiment: Growth inhibition of human SK-OV-3 cells measured after 48 hrs by SRB assay; format: functional; summary of the method: as §2
RXF 393 = experiment: Growth inhibition of human RXF 393 cells measured after 48 hrs by SRB assay; format: functional; summary of the method: as §2
HOP-92 = experiment: Growth inhibition of human HOP-92 cells measured after 48 hrs by SRB assay; format: functional; summary of the method: as §1
BT-549 = experiment: Growth inhibition of human BT-549 cells measured after 48 hrs by SRB assay; format: functional; summary of the method: as §1
SW-620 = experiment: Growth inhibition of human SW620 cells measured after 48 hrs by SRB assay; format: functional; summary of the method: as §2
RPMI-8226 = experiment: Growth inhibition of human RPMI-8226 cells measured after 48 hrs by SRB assay; format: functional; summary of the method: as §2
NCI-H23 = experiment: Growth inhibition of human NCI-H23 cells measured after 48 hrs by SRB assay; format: functional; summary of the method: as §1
K562 = experiment: Growth inhibition of human K562 cells measured after 48 hrs by SRB assay; format: functional; summary of the method: as §1
HCT-15 = experiment: Growth inhibition of human HCT-15 cells measured after 48 hrs by SRB assay; format: functional; summary of the method: as §1
UACC-257 = experiment: Growth inhibition of human UACC-257 cells measured after 48 hrs by SRB assay; format: functional; conditions: for CC50: read-out: LC50 (the source's name); summary of the method: as §2
PC-3 = experiment: Growth inhibition of human PC-3 cells measured after 48 hrs by SRB assay; format: functional; summary of the method: as §2
OVCAR-5 = experiment: Growth inhibition of human OVCAR-5 cells measured after 48 hrs by SRB assay; format: functional; conditions: for CC50: read-out: LC50 (the source's name); summary of the method: as §1
SNB-75 = experiment: Growth inhibition of human SNB-75 cells measured after 48 hrs by SRB assay; format: functional; summary of the method: as §2
OVCAR-4 = experiment: Growth inhibition of human OVCAR-4 cells measured after 48 hrs by SRB assay; format: functional; summary of the method: as §1
786-0 = experiment: Growth inhibition of human 786-0 cells measured after 48 hrs by SRB assay; format: functional; conditions: for CC50: read-out: LC50 (the source's name); summary of the method: as §1
NCI-H226 = experiment: Growth inhibition of human NCI-H226 cells measured after 48 hrs by SRB assay; format: functional; summary of the method: as §1
LOX IMVI = experiment: Growth inhibition of human LOX IMVI cells measured after 48 hrs by SRB assay; format: functional; conditions: for CC50: read-out: LC50 (the source's name); summary of the method: as §1
HL-60 [1] = experiment: Cytotoxicity against human HL-60 cells assessed as reduction in cell viability measured after 24 hrs by MTT assay; format: functional, cell-based; conditions: HL-60, 24 h
Summary of the method: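 MTT viability with 24 h incubation in 96-well plates. Five semi-log concentrations from 0.01 to 100 μM. Formazan absorbance read at 570 nm, with 690 nm background subtracted. Run in triplicate. IC50 obtained by sigmoidal dose-response fitting. Cells are leukemia HL-60(TB) and normal lymphocytes (PCS-800-017).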

ACHN = experiment: Growth inhibition of human ACHN cells measured after 48 hrs by SRB assay; format: functional; summary of the method: as §1
MCF7 = experiment: Growth inhibition of human MCF7 cells measured after 48 hrs by SRB assay; format: functional; summary of the method: as §1
HCC 2998 = experiment: Growth inhibition of human HCC 2998 cells measured after 48 hrs by SRB assay; format: functional; summary of the method: as §1
SF-539 = experiment: Growth inhibition of human SF-539 cells measured after 48 hrs by SRB assay; format: functional; summary of the method: as §2
HL-60 [2] = experiment: Induction of apoptosis in human HL-60 cells assessed as increase in caspase-3 level measured after 24 hrs by ELISA relative to control
NCI-H322M = experiment: Growth inhibition of human NCI-H322M cells measured after 48 hrs by SRB assay; format: functional; summary of the method: as §1
COLO 205 = experiment: Growth inhibition of human COLO 205 cells measured after 48 hrs by SRB assay; format: functional; summary of the method: as §1
[3] = target: Serine/threonine-protein kinase mTOR (Homo sapiens, UniProt P42345); experiment: Inhibition of recombinant human N-terminal FLAG-tagged mTOR (1362 to end residues) expressed in baculovirus infected Sf21 insect cells using ULight-4E-BP1 as substrate measured after 30 mins by LANCE ultra assay
MDA-MB-435 = experiment: Growth inhibition of human MDA-MB-435 cells measured after 48 hrs by SRB assay; format: functional; summary of the method: as §1
[4] = Selectivity index, ratio of IC50 for human PCS-800-017 cells to IC50 for human HL-60 cells; format: toxicity; conditions: PCS-800-017 cells and HL-60 cells, read-out: Ratio IC50
CCRF-CEM = experiment: Growth inhibition of human CCRF-CEM cells measured after 48 hrs by SRB assay; format: functional; summary of the method: as §1
SF-295 = experiment: Growth inhibition of human SF-295 cells measured after 48 hrs by SRB assay; format: functional; conditions: for CC50: read-out: LC50 (the source's name); summary of the method: as §2
HCT-116 = experiment: Growth inhibition of human HCT-116 cells measured after 48 hrs by SRB assay; format: functional; summary of the method: as §1

SMILES: CCOc1cc(/C=N/Nc2nc(-c3cccc([N+](=O)[O-])c3)cs2)ccc1O
- GI50 (A498): 20.2 µM
- TGI (A498): 44.8 µM
- GI50 (SK-MEL-5): 2.73 µM
- TGI (SK-MEL-5): 9.14 µM
- GI50 (M14): 1.85 µM
- TGI (M14): 3.89 µM
- GI50 (SK-OV-3): 3.36 µM
- TGI (SK-OV-3): 27.8 µM
- GI50 (RXF 393): 1.89 µM
- TGI (RXF 393): 4.82 µM
- GI50 (HOP-92): 3.2 µM
- TGI (HOP-92): 30.9 µM
- GI50 (BT-549): 2.84 µM
- TGI (BT-549): 8.12 µM
- GI50 (SW-620): 3.53 µM
- TGI (SW-620): 11.6 µM
- GI50 (RPMI-8226): 3.03 µM
- TGI (RPMI-8226): > 100 µM
- GI50 (NCI-H23): 1.99 µM
- TGI (NCI-H23): 5.14 µM
- GI50 (K562): 3.05 µM
- TGI (K562): 34.3 µM
- GI50 (HCT-15): 2.86 µM
- TGI (HCT-15): 11.8 µM
- GI50 (UACC-257): 1.71 µM
- TGI (UACC-257): 3.23 µM
- CC50 (UACC-257): 6.08 µM
- GI50 (PC-3): 2.54 µM
- TGI (PC-3): 11.4 µM
- GI50 (OVCAR-5): 3.79 µM
- TGI (OVCAR-5): 16.2 µM
- CC50 (OVCAR-5): 51.3 µM
- GI50 (SNB-75): 2.72 µM
- TGI (SNB-75): 13.1 µM
- GI50 (OVCAR-4): 2.41 µM
- TGI (OVCAR-4): 8.05 µM
- GI50 (786-0): 2.75 µM
- TGI (786-0): 8.68 µM
- CC50 (786-0): 81.8 µM
- GI50 (NCI-H226): 2.36 µM
- TGI (NCI-H226): 6.22 µM
- GI50 (LOX IMVI): 1.73 µM
- TGI (LOX IMVI): 3.59 µM
- CC50 (LOX IMVI): 7.46 µM
- IC50 (HL-60 [1]): 2.32 µM
- GI50 (ACHN): 3.22 µM
- TGI (ACHN): 11.6 µM
- GI50 (MCF7): 2.86 µM
- TGI (MCF7): 10.9 µM
- GI50 (HCC 2998): 3.43 µM
- TGI (HCC 2998): 19.8 µM
- GI50 (SF-539): 1.78 µM
- TGI (SF-539): 4.15 µM
- fold change (FC) (HL-60 [2]): 4.61
- GI50 (NCI-H322M): 4.32 µM
- TGI (NCI-H322M): 16.9 µM
- GI50 (COLO 205): 16.4 µM
- TGI (COLO 205): 38.7 µM
- IC50 [3]: 0.221 µM
- GI50 (MDA-MB-435): 2.7 µM
- TGI (MDA-MB-435): 9.14 µM
- selectivity ratio [4]: 12.3
- GI50 (CCRF-CEM): 2.03 µM
- TGI (CCRF-CEM): 29.6 µM
- GI50 (SF-295): 2 µM
- TGI (SF-295): 4.28 µM
- CC50 (SF-295): 9.16 µM
- GI50 (HCT-116): 2.34 µM
- TGI (HCT-116): 5.83 µM

SMILES: O=[N+]([O-])c1cc(/C=N/Nc2nc(-c3ccc(Cl)cc3)cs2)ccc1Cl
- GI50 (A498): 14.8 µM
- TGI (A498): 39.6 µM
- GI50 (SK-MEL-5): 10.3 µM
- TGI (SK-MEL-5): 24.5 µM
- GI50 (M14): 17 µM
- TGI (M14): 45.6 µM
- GI50 (SK-OV-3): 21.8 µM
- TGI (SK-OV-3): 65 µM
- GI50 (RXF 393): 11.9 µM
- TGI (RXF 393): 30.6 µM
- GI50 (HOP-92): 2.59 µM
- TGI (HOP-92): 10.8 µM
- GI50 (BT-549): 14.5 µM
- TGI (BT-549): 40.4 µM
- GI50 (SW-620): 18.3 µM
- TGI (SW-620): 43.1 µM
- GI50 (RPMI-8226): 2.31 µM
- TGI (RPMI-8226): 6.29 µM
- GI50 (NCI-H23): 12.5 µM
- TGI (NCI-H23): 40.9 µM
- GI50 (K562): 5.86 µM
- TGI (K562): 66.4 µM
- GI50 (HCT-15): 13.1 µM
- TGI (HCT-15): 42.1 µM
- GI50 (UACC-257): 7.52 µM
- TGI (UACC-257): 22 µM
- CC50 (UACC-257): 51.6 µM
- GI50 (PC-3): 1.91 µM
- TGI (PC-3): 4.46 µM
- GI50 (OVCAR-5): 23 µM
- TGI (OVCAR-5): 78.2 µM
- CC50 (OVCAR-5): > 100 µM
- GI50 (SNB-75): 14.8 µM
- TGI (SNB-75): 40.1 µM
- GI50 (OVCAR-4): 8.25 µM
- TGI (OVCAR-4): 35.9 µM
- GI50 (786-0): 19.8 µM
- TGI (786-0): 61.3 µM
- CC50 (786-0): > 100 µM
- GI50 (NCI-H226): 4.21 µM
- TGI (NCI-H226): 32.6 µM
- GI50 (LOX IMVI): 3.91 µM
- TGI (LOX IMVI): > 100 µM
- CC50 (LOX IMVI): > 100 µM
- IC50 (HL-60 [1]): 2.29 µM
- GI50 (ACHN): 15.1 µM
- TGI (ACHN): 28.4 µM
- GI50 (MCF7): 1.79 µM
- TGI (MCF7): 3.81 µM
- GI50 (HCC 2998): 1.87 µM
- TGI (HCC 2998): 3.55 µM
- GI50 (SF-539): 16.3 µM
- TGI (SF-539): 31.1 µM
- fold change (FC) (HL-60 [2]): 3.48
- GI50 (NCI-H322M): 3.23 µM
- TGI (NCI-H322M): 13.7 µM
- GI50 (COLO 205): 15.4 µM
- TGI (COLO 205): 29.7 µM
- IC50 [3]: 0.896 µM
- GI50 (MDA-MB-435): 23.2 µM
- TGI (MDA-MB-435): 98.3 µM
- selectivity ratio [4]: 9.9
- GI50 (CCRF-CEM): 3.62 µM
- TGI (CCRF-CEM): 52.9 µM
- GI50 (SF-295): 14.9 µM
- TGI (SF-295): 28.3 µM
- CC50 (SF-295): 53.8 µM
- GI50 (HCT-116): 16.3 µM
- TGI (HCT-116): 36.6 µM
